Test results taken from ChEMBL document CHEMBL1147141, “Potent nonpeptide antagonists of the bradykinin B1 receptor: structure-activity relationship studies with novel diaminochroman carboxamides” (J Med Chem, 2007).

Key:
[1] = Clearance in Sprague-Dawley rat at 1 mg/kg, iv; type: ADME, organism-based; set-up: dose 1 mg/kg, route intravenous; settings: in vivo
Method in brief: (§1)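 Male Sprague-Dawley rats (225-280 g) with femoral and jugular vein cannulae were fasted overnight. They received an i.v. bolus of 1 mg/kg in 100% DMSO, prepared on the dosing day, n = 3. Blood was drawn via jugular cannula over 6 or 8 h into heparin. Plasma was acetonitrile-precipitated and measured by LC-MS/MS (positive MRM). Parameters were noncompartmental and reported with SEM.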

[2] = Oral bioavailability in Sprague-Dawley rat at 3 mg/kg, po; type: ADME, organism-based; settings: in vivo
[3] = Metabolic stability in human liver microsomes; type: ADME, Microsome; settings: read-out: Stability
[4] = Metabolic stability in rat liver microsomes; type: ADME, Microsome; settings: read-out: Stability
B1 bradykinin receptor [5] = molecular target: T1, B1 bradykinin receptor (Oryctolagus cuniculus, UniProt P48748); test: Antagonist activity at rabbit bradykinin B1 receptor; type: functional
T1 sequence (P48748 whole entry): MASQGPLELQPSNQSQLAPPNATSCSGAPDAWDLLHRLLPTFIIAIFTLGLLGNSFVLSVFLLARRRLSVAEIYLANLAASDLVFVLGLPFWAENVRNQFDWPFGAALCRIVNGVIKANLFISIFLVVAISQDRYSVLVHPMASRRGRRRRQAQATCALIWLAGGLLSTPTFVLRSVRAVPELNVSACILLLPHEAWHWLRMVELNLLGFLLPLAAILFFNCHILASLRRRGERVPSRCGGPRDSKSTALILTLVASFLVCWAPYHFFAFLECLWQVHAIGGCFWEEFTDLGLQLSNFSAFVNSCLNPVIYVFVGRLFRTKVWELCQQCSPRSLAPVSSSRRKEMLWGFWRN

B1 bradykinin receptor [6] = molecular target: T2, B1 bradykinin receptor (Rattus norvegicus, UniProt P97583); test: Antagonist activity at rat bradykinin B1 receptor; type: functional
T2 sequence (P97583 whole entry): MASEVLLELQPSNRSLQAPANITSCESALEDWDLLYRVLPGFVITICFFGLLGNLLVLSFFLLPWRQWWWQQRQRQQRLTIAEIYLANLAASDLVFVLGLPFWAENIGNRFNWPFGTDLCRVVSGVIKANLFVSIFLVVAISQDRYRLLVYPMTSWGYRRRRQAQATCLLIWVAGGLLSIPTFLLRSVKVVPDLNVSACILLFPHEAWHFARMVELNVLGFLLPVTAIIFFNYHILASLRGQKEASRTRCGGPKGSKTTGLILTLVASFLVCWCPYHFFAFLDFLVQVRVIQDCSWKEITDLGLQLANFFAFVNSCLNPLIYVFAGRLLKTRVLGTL

[7] = Half life in Sprague-Dawley rat at 1 mg/kg, iv; type: ADME, organism-based; set-up: dose 1 mg/kg, route intravenous; settings: in vivo; method in brief: as §1
[8] = Volume of distribution at steady state in Sprague-Dawley rat at 1 mg/kg, iv; type: ADME, organism-based; set-up: dose 1 mg/kg, route intravenous; settings: in vivo, read-out: Vss; method in brief: as §1
[9] = Oral bioavailability in Sprague-Dawley rat at 10 mg/kg, po; type: ADME, organism-based; settings: in vivo
Method in brief: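 Male Sprague-Dawley rats (225-280 g), cannulated and fasted overnight, were dosed by oral gavage at 10 mg/kg in 1% Tween 80, 2% HPMC, prepared 24-48 h before dosing, n = 3. Jugular blood was sampled over 6 or 8 h. Plasma was analysed by LC-MS/MS and parameters derived noncompartmentally.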

Oryctolagus cuniculus [10] = test: Reduction of DAK10-induced hypotension in subcutaneously dosed New Zealand rabbit blood pressure model; type: functional, organism-based
Method in brief: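 New Zealand white rabbits (2.0-3.0 kg, n = 1/dose) were given LPS 25 µg/kg i.v. 5 h before the study to induce B1 receptors. Under anesthesia, both carotids were catheterized to record mean arterial pressure and to give DAK. Baseline was set by two i.v. bolus injections of 1 µg DAK. Antagonist was then given s.c. (1, 2, 4, 10 or 20 mpk). At 30 and 75 min, blood was drawn for plasma levels and the DAK response was re-measured, expressed as % hypotensive response.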

Oryctolagus cuniculus [11] = test: Antinociceptive effect in subcutaneously dosed New Zealand rabbit assessed as reversal of carrageenan-induced hyperalgesia administered 2 hrs after carrageenan challenge; type: functional, organism-based
Method in brief: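 Male New Zealand white rabbits (500-700 g), right hind paw injected with lambda carrageenan (3% in saline, 200 µL). Three punctate mechanical withdrawal readings were taken before and at 3 h post-carrageenan. Antagonist was given s.c. at 1 mL/kg, at 2 h (20% Captisol vehicle) or 2.5 h (PBS vehicle, peptide) post-carrageenan. Post minus pre threshold gave a difference score, converted to %MPE with the vehicle group as Emin and 0 as Emax. Analysed by one-factor ANOVA and Dunnett's test.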

Row | Compound | clearance [1] | bioavailability [2] | microsomal CLint [3] | microsomal CLint [4] | IC50 (B1 bradykinin receptor [5]) | Ki (B1 bradykinin receptor [6]) | half-life [7] | Vd [8] | bioavailability [9] | Activity (Oryctolagus cuniculus [10]) | Activity (Oryctolagus cuniculus [11])
1 | O=C(C[C@@H](NS(=O)(=O)c1ccc2ccccc2c1)c1ccccc1)N[C@@H]1CCOc2cc(CN3CCCCC3)ccc21 | 84.1 mL/min/kg | 4% | 688 µL/min/mg | 390 µL/min/mg | – | – | – | – | – | – | –
2 | O=C(C[C@@H](NS(=O)(=O)c1cccc(C(F)(F)F)c1)c1ccc(F)cc1)N[C@@H]1CCOc2cc(CN3CCCCC3)ccc21 | 24.8 mL/min/kg | – | – | 216 µL/min/mg | 10.4 nM (antagonist) | 127 nM (antagonist) | 2.5 h | 4.64 L/kg | 13% | Dose-dependent effect | Dose-dependent effect
